Only some compounds are listed: those with a hit (about 3.8% of all), similar ones and a draw of the others.
MrgX1 allo act: positive allosteric modulators of MrgX1, primary screen, HEK293 cells, Fluo-4 calcium flux; Mas-related G-protein coupled receptor member X1 (Homo sapiens), Q96LB2; FDSS; hits give high values; B-score at 10 µM; actives 0.63% (n = 310,000);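 active = plate-corrected calcium response at least 3 library SD above typical, normal starting fluorescence, not activating the receptor alone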;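 also: compound read alongside a low EC10 to EC30 dose of BAM8-22 agonist; peak minus trough fluorescence over baseline measured at the second addition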
Target sequence (Q96LB2 whole entry, looked up): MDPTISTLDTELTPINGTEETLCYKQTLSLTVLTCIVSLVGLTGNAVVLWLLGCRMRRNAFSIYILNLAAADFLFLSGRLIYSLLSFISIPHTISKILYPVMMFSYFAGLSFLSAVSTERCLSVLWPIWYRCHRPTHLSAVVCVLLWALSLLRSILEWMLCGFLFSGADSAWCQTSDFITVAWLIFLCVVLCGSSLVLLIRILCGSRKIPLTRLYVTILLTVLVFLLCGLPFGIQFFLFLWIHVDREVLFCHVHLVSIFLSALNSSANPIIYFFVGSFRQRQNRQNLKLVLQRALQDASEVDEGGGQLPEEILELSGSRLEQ
RGS4 block: RGS4 inhibitors, primary screen, cell-based, HEK293 M3R inducible RGS4, calcium flux; Fluo-4 calcium flux; hits give high values; triggered by carbachol at its EC20; Regulator of G-protein signaling 4 (Homo sapiens), P49798; B-score at 10 µM; actives 0.45% (n = 310,000);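 active = B-score, a plate-corrected calcium signal, over three deviations above library mean, with baseline fluorescence within five deviations of library mean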;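 also: RGS4 expression induced by doxycycline in cells with stable M3 receptor; B-score is computed from the integrated fluorescence ratio over baseline after carbachol; higher B-score means a larger calcium signal and so more RGS4 inhibition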
Target sequence (P49798 whole entry, looked up): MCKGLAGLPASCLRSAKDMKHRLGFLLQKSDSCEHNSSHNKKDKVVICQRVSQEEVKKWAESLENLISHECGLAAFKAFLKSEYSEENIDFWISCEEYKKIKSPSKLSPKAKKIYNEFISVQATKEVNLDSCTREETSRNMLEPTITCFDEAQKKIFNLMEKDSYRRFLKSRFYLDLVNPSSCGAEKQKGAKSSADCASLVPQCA
RGS4 act: RGS4 potentiators or activators, primary screen, cell-based, HEK293 M3R inducible RGS4, calcium flux; AID 463111, 2010; B-score at 10 µM; carbachol calcium flux Fluo4; hits give low values; actives 0.92% (n = 310,000);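 active = B-score of the integrated calcium signal more than 4 SD below the library mean, with starting fluorescence not abnormally high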;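 also: negative B-score means reduced calcium response which marks RGS4 activation or potentiation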
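Reagent: ECmax carbachol challenge; Test system: M3R-expressing HEK293 line, RGS4 induced by doxycycline; Schedule: overnight RGS4 induction, 30 min dye load 37 °C, 20 min compound RT; Detection: calcium dye Fluo4 fluorescence; Read-out: Agonist-evoked peak-minus-minimum fluorescence over baseline, integrated ratio, B score.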
MrgX1 ag: agonists of human MrgX1 receptor, primary screen, HEK293 cells, Fluo-4 calcium flux; Fluo-4 calcium fluorescence, agonist mode; hits give high values; B-score at 10 µM; actives 0.44% (n = 310,000); AID 588627, 2011;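 active = calcium response B-score plate-corrected fluorescence ratio at least 3 library SD, with starting fluorescence B-score inside 5 SD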
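System – MrgX1-expressing HEK293 cells · Incubation – cells plated overnight, dye loaded 0.5 h 37 °C, 0.5 h room temperature · Technique – kinetic Fluo-4 NW fluorescence of intracellular calcium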
MrgX1 antag: antagonists of human MrgX1 receptor, primary screen, HEK293 cells, Fluo-4 calcium flux; Mas-related G-protein coupled receptor member X1 (Homo sapiens), Q96LB2; BAM8-22 antagonism; hits give low values; B-score at 10 µM; actives 1.3% (n = 310,000);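 active = calcium-response B-score plate-corrected more than 3 library SD below zero, starting fluorescence within 5 deviations, no agonist response on first addition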;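 also: peak minus trough fluorescence over baseline after final BAM8-22 challenge near maximal dose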
Hep lipid drop: inhibitors of hepatocyte lipid droplet formation, primary screen, imaging, high-throughput imaging, BODIPY stain. AML12 mouse hepatocytes, oleate lipid droplets. inhibition, % at 6.5 µM. actives 0.4% (n = 240,000). AID 1656, 2009;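 active = lipid droplet intensity inhibited by at least 50%, with more than 500 cells counted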
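Material: mouse AML12 hepatocyte cell line, fixed after treatment; Timing: compound with oleate, overnight; Technique: high-content imaging of BODIPY-stained droplets and DAPI nuclei; Probe or stimulus: oleate, 100 µM final; Dosing: compound at 6.5 µM only.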
* = called active by the depositor; i = inactive; nt = no result shown.

SMILES | MrgX1 allo act | RGS4 block | RGS4 act | MrgX1 ag | MrgX1 antag | Hep lipid drop
CCCCCNC(=O)c1c[nH]c2ccc(S(=O)(=O)N3CCC4(CC3)OCCO4)cc2c1=O | i | i | i | i | i | -29
COc1cccc(CNc2ncc(Br)cc2Br)c1O | i | i | i | i | i | nt
C[C@@H]1CC=C[C@H]2[C@H]1C(=O)N(Cc1ccccc1)[C@H]2c1cccc([N+](=O)[O-])c1 | i | i | i | i | i | -38
CCc1ccc2nc3sc(C(=O)N4CCc5ccccc54)c(N)c3cc2c1 | i | i | i | i | -7.7* | -6
COc1ccc(S(=O)(=O)O/N=C2\CCCc3ccccc32)cc1 | i | i | i | i | -4.7* | 16
CCCCCc1ccc(OCCCC[n+]2ccccc2)c(CCCCC)c1 | i | i | -7.8* | i | i | -4
CC1(C(=O)NNC(=S)NCc2ccco2)CC1(Cl)Cl (configuration not stated) | i | i | i | i | -4.7* | -4
CCOc1ccc(C(=O)CC(NCc2cccs2)C(=O)O)cc1 (configuration not stated) | i | i | i | i | i | 27
CCN(C(=O)CCN1C(=O)S/C(=C\c2ccccc2)C1=O)C1CCS(=O)(=O)C1 (configuration not stated) | i | i | i | i | i | 5
CCCN1C2=C(C(=O)CC(C)(C)C2)C(c2ccc(F)cc2)C2=C1c1ccccc1C2=O (configuration not stated) | i | i | i | i | -8.7* | -3
COc1ccc(CNC(=O)C(C)n2nc(C)n3c(cc4occc43)c2=O)cc1 (configuration not stated) | i | i | i | i | -8.1* | 15
COc1ccccc1C1(O)CCN(CC(=O)Nc2nc(-c3ccccc3)cs2)CC1 | i | i | i | i | i | 89*
CN(C)CCCn1c(SCC(=O)Nc2nc(-c3cccc(Br)c3)cs2)nc2ccccc2c1=O | i | i | i | i | i | 4
CC(=O)c1cccc(N(C(=O)CNC(=O)c2ccco2)C(C(=O)NCc2ccco2)c2ccccc2)c1 (configuration not stated) | i | i | i | i | i | -3
CN(c1ccccc1)c1ccc(/C=C(\CCC(=O)O)c2nc3ccccc3s2)cc1[N+](=O)[O-] | i | i | i | i | -7.4* | -1
O=C(c1ccc(S(=O)(=O)N2CCCC2)cc1)N1CCCCC1 | i | i | i | i | i | nt
O=C(NC(=S)NCCC1=CCCCC1)c1ccccc1Br | i | i | -7.3* | i | i | -2
OCCCNCc1ccc(N(c2ccccc2)c2ccccc2)cc1 | i | i | -7.3* | i | i | -19
Cc1ccc(CS(=O)(=O)CC(C)(O)c2ccc(Cl)cc2)cc1 (configuration not stated) | i | i | i | i | i | -37
CCc1ccccc1NC(=O)CSc1nnc(Cn2nnc3ccccc32)n1C | i | i | -7.5* | i | i | 2
O=C(O)c1cnn2c(C(F)F)cc(C3CC3)nc12 | i | i | i | i | i | 7
O=c1oc2ccccc2cc1-c1cn2ccccc2n1 | i | i | i | 27* | i | 3
O=C(CSc1nnc(NC(=O)c2cccc(Cl)c2)s1)NCC1CCCO1 (configuration not stated) | i | i | i | i | i | 6
O=C(/C=C/c1ccccc1)Nc1ccc2c(c1)OCCO2 | i | i | i | i | -4.6* | 0
O=C(NC1CCN(C(=S)NCc2ccco2)CC1)c1cccc(F)c1 | i | i | i | i | i | 23
SMILES | MrgX1 allo act | RGS4 block | RGS4 act | MrgX1 ag | MrgX1 antag | Hep lipid drop
CCNc1ccccc(C(=O)/C=C/c2ccc3c(c2)OCO3)c1=O | i | i | i | i | i | -1
CN(C(=O)/C=C/c1ccc2c(c1)OCO2)c1ccccc1 | 9.1* | i | i | i | i | 0
CCOC(=O)c1c(-c2cccc([N+](=O)[O-])c2)csc1NC(=O)C1CCCCC1 | i | i | -9.2* | i | i | 38
CN(/N=C/c1cc([N+](=O)[O-])ccc1O)c1ccccc1 | i | i | i | i | i | -2
N#Cc1c(NC(=S)NC(=O)c2ccccc2)sc2c1CCN(CCc1ccccc1)C2 | i | i | i | 58* | i | 14
O=C(N/N=C\c1cn[nH]c1-c1ccc(Cl)cc1)c1cccs1 | i | i | i | i | i | 18
Cc1cccc(NS(=O)(=O)c2ccc(C(=O)NCC(c3ccco3)N(C)C)cc2)c1C (configuration not stated) | i | i | i | i | i | 11
COc1ccc(C(C(=O)NC(C)(C)C)N(CCO)C(=O)CCC(=O)Nc2cc(C)on2)cc1 (configuration not stated) | i | i | i | i | i | 14
Cc1c(NC(=O)C2(c3ccc(Cl)cc3)CCCC2)c(=O)n(-c2ccccc2)n1C | i | i | i | i | i | -1
CCOc1ccc(OCc2cccc(C(=O)Nc3ccc(CN4CCCCC4)cc3)c2)cc1 | i | i | -7.3* | i | i | -62
CCN(CC(=O)NCc1ccc(Cl)cc1)C(=O)c1cc2ccccc2o1 | i | i | i | i | i | -1
CC(=O)c1ccc(OCC(C)C)c(Cc2c(O)nc(N)[nH]c2=O)c1 | i | i | i | i | i | 0
CCOC(=O)C1(CCCc2ccccc2)CCN(CC(O)CO)CC1 (configuration not stated) | i | i | i | i | i | 28
CC1=C(C(=O)c2ccccc2)C(c2ccc(O)cc2)NC(=S)N1 (configuration not stated) | i | i | i | i | i | -7
O=C(CO/N=C1\CCCc2nonc21)Nc1ccccc1Cl | 14* | i | i | i | i | 1
N#CCSc1ncnc2ccccc12 | i | i | i | i | i | 11

Screening data deposited in PubChem BioAssay by several laboratories.
